According to ChEMBL document CHEMBL1155759, “New spirostanol steroids and steroidal saponins from roots and rhizomes of Dracaena angustifolia and their antiproliferative activity” (J Nat Prod, 2001):
Counter-ions that a name gives are not always drawn.

Tests used:
Assay type in all cases: functional, cell-based
[1] = Antiproliferative activity against mouse B16-BL6 cells assessed as cell viability after 72 hrs by MTT assay; conditions: B16-BL6, 72 h
Procedure, shortened: (§1)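 MTT viability assay. HT-1080 and B-16 BL6 were kept in Eagle's MEM, colon 26-L5 in RPMI, all with 10% FCS, 0.1% NaHCO3 and 2 mM glutamine. 2500 cells/well were attached for 24 h at 37 °C, 5% CO2, then exposed 72 h to graded concentrations (DMSO stock, final DMSO <0.1%). MTT was added for 2 h, formazan read at 540 nm, and IC50 taken from means of four wells.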

HT-1080 = test: Antiproliferative activity against human HT1080 cells assessed as cell viability after 72 hrs by MTT assay; conditions: HT-1080, 72 h; procedure, shortened: as §1
[2] = Antiproliferative activity against mouse Colon 26-L5 cells assessed as cell viability after 72 hrs by MTT assay

SMILES | IC50 [1] [µM] | IC50 (HT-1080) [µM] | IC50 [2] [µM]
C=C1CO[C@@]2(O[C@H]3C[C@H]4[C@@H]5CC=C6C[C@@H](O)C[C@@H](O[C@@H]7OC[C@H](O)[C@H](O)[C@H]7O[C@@H]7O[C@@H](C)[C@H](OC(C)=O)[C@@H](O)[C@H]7O)[C@]6(C)[C@H]5CC[C@]4(C)[C@H]3[C@@H]2C)[C@@H](O)[C@H]1O[C@@H]1O[C@H](C)[C@H](O)[C@H](O)[C@H]1O [NAMONIN D] | 42.4 | 21.6 | 97.4
O=c1[nH]cc(F)c(=O)[nH]1 [FLUOROURACIL] | 0.6 | 1.5 | 0.5
C=C1CO[C@@]2(O[C@H]3C[C@H]4[C@@H]5CC=C6C[C@@H](O)C[C@@H](O[C@@H]7OC[C@H](O)[C@H](O[C@@H]8OC[C@@H](O)[C@H](OC(C)=O)[C@H]8O)[C@H]7O[C@@H]7O[C@@H](C)[C@H](OC(C)=O)[C@@H](OC(C)=O)[C@H]7OC(C)=O)[C@]6(C)[C@H]5CC[C@]4(C)[C@H]3[C@@H]2C)[C@@H](O)[C@H]1O[C@@H]1O[C@H](C)[C@H](O)[C@H](O)[C@H]1O [NAMONIN A] | 9.7 | 0.2 | 26.6
CC1CC[C@@]2(OC1)O[C@H]1C[C@@]3(O)[C@@H]4CC=C5C[C@@H](O)C[C@@H](O)[C@]5(C)[C@H]4CC[C@]3(C)[C@@]1(O)[C@@H]2C (mixture of isomers) [(25R,S)-NAMOGENIN A] | > 100 | > 100 | > 100
C=C(CCC1=C(C)[C@H]2[C@H](C[C@H]3[C@@H]4CC=C5C[C@@H](O)C[C@@H](O[C@@H]6OC[C@H](O)[C@H](O)[C@H]6O[C@@H]6O[C@@H](C)[C@H](O)[C@@H](O)[C@H]6O)[C@]5(C)[C@H]4CC[C@@]32C)O1)CO[C@@H]1O[C@H](CO)[C@@H](O)[C@H](O)[C@H]1O | > 100 | > 100 | > 100
C=C1CC[C@@]2(OC1)O[C@H]1C[C@H]3[C@@H]4CC=C5C[C@@H](O)C[C@@H](O[C@@H]6OC[C@H](O)[C@H](O)[C@H]6O[C@@H]6O[C@@H](C)[C@H](O)[C@@H](O)[C@H]6O)[C@]5(C)[C@H]4CC[C@]3(C)[C@H]1[C@@H]2C | 41.2 | 42.1 | 95.3
C=C1CO[C@@]2(O[C@H]3C[C@H]4[C@@H]5CC=C6C[C@@H](O)C[C@@H](O[C@@H]7OC[C@H](O)[C@H](O[C@@H]8OC[C@@H](O)[C@H](O)[C@H]8O)[C@H]7O[C@@H]7O[C@@H](C)[C@H](OC(C)=O)[C@@H](OC(C)=O)[C@H]7OC(C)=O)[C@]6(C)[C@H]5CC[C@]4(C)[C@H]3[C@@H]2C)[C@@H](O)[C@H]1O[C@@H]1O[C@H](C)[C@H](O)[C@H](O)[C@H]1O | 11.9 | 0.6 | 22.1
C=C1CO[C@@]2(O[C@H]3C[C@H]4[C@@H]5CC=C6C[C@@H](O)C[C@@H](O[C@@H]7OC[C@H](O)[C@H](O)[C@H]7O[C@@H]7O[C@@H](C)[C@H](OC(C)=O)[C@@H](OC(C)=O)[C@H]7OC(C)=O)[C@]6(C)[C@H]5CC[C@]4(C)[C@H]3[C@@H]2C)[C@@H](O)[C@H]1O[C@@H]1O[C@H](C)[C@H](O)[C@H](O)[C@H]1O | 20.9 | 3.8 | 30.2
C=C1CO[C@@]2(O[C@H]3C[C@H]4[C@@H]5CC=C6C[C@@H](O)C[C@@H](O[C@@H]7OC[C@H](O)[C@H](O)[C@H]7O[C@@H]7O[C@@H](C)[C@H](O)[C@@H](O)[C@H]7O)[C@]6(C)[C@H]5CC[C@]4(C)[C@H]3[C@@H]2C)[C@@H](O)[C@H]1O | 4.2 | 56.5 | 5.3
COc1cccc2c1C(=O)c1c(O)c3c(c(O)c1C2=O)C[C@@](O)(C(=O)CO)C[C@@H]3O[C@H]1C[C@H](N)[C@H](O)[C@H](C)O1 [DOXORUBICIN HYDROCHLORIDE] | 0.2 | 0.2 | –
CC(=O)O[C@H]1CO[C@@H](O[C@@H]2C[C@H](O)CC3=CC[C@H]4[C@@H]5C[C@@H]6OC(CC[C@@H](C)CO[C@@H]7O[C@H](CO)[C@@H](O)[C@H](O)[C@H]7O)=C(C)[C@@H]6[C@@]5(C)CC[C@@H]4[C@]32C)[C@H](O[C@@H]2O[C@@H](C)[C@H](O)[C@@H](O)[C@H]2O)[C@H]1O[C@@H]1OC[C@@H](O)[C@H](O)[C@H]1O [NAMONIN E] | > 100 | 21.8 | > 100
C=C1CC[C@@]2(OC1)O[C@H]1C[C@@]3(O)[C@@H]4CC=C5C[C@@H](O)C[C@@H](O)[C@]5(C)[C@H]4CC[C@]3(C)[C@@]1(O)[C@@H]2C [NAMOGENIN C] | > 100 | > 100 | > 100
C=C1CC[C@@]2(OC1)O[C@H]1C[C@H]3[C@@H]4CC=C5C[C@@H](O)C[C@@H](O[C@@H]6OC[C@H](O)[C@H](O)[C@H]6O)[C@]5(C)[C@H]4CC[C@]3(C)[C@H]1[C@@H]2C | 47.9 | 40 | 77.2
C=C1CO[C@@]2(O[C@H]3C[C@H]4[C@@H]5CC=C6C[C@@H](O)C[C@@H](O[C@@H]7OC[C@H](O)[C@H](O[C@@H]8OC[C@@H](O)[C@H](O)[C@H]8O)[C@H]7O[C@@H]7O[C@@H](C)[C@H](OC(C)=O)[C@@H](OC(C)=O)[C@H]7OC(C)=O)[C@]6(C)[C@H]5CC[C@]4(C)[C@H]3[C@@H]2C)[C@@H](O)[C@H]1O | 28.4 | 11.1 | 76.6
CC1CC[C@@]2(OC1)O[C@H]1C[C@@]3(O)[C@@H]4CC=C5C[C@@H](O)C[C@@H](O)[C@]5(C)[C@H]4CC[C@]3(C)[C@H]1[C@@H]2C (single isomer, unassigned) [NAMOGENIN B] | > 100 | > 100 | > 100
C=C1CO[C@@]2(O[C@H]3C[C@H]4[C@@H]5CC=C6C[C@@H](O)C[C@@H](O[C@@H]7OC[C@H](O)[C@H](O)[C@H]7O[C@@H]7O[C@@H](C)[C@H](O)[C@@H](O)[C@H]7O)[C@]6(C)[C@H]5CC[C@]4(C)[C@H]3[C@@H]2C)[C@@H](O)[C@H]1O[C@@H]1O[C@H](C)[C@H](O)[C@H](O)[C@H]1O [NAMONIN C] | > 100 | 27.7 | > 100
C=C1CO[C@@]2(O[C@H]3C[C@H]4[C@@H]5CC=C6C[C@@H](O)C[C@@H](O[C@@H]7OC[C@H](O)[C@H](O[C@@H]8OC[C@@H](OC(C)=O)[C@H](O)[C@H]8O)[C@H]7O[C@@H]7O[C@@H](C)[C@H](OC(C)=O)[C@@H](OC(C)=O)[C@H]7OC(C)=O)[C@]6(C)[C@H]5CC[C@]4(C)[C@H]3[C@@H]2C)[C@@H](O)[C@H]1O[C@@H]1O[C@H](C)[C@H](O)[C@H](O)[C@H]1O [NAMONIN B] | 11.8 | 0.3 | 27.7
